# Laboratory results reported in ChEMBL document CHEMBL4130485, “Inhibitors of Yellow Fever Virus replication based on 1,3,5-triphenyl-4,5-dihydropyrazole scaffold: Design, synthesis and antiviral evaluation” (Eur J Med Chem, 2017).
# Active and inactive are the calls of the source. The calls are words filed in the database; no cut-off is given here.
# Tests used:
# [1] = Cytotoxicity against golden hamster BHK21 cells assessed as decrease in cell viability after 72 hrs by MTT assay; format: cell-based, Mesocricetus auratus, BHK-21
# Outline: (§1)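 Uninfected MDBK (6×10^5 cells/mL, 10% horse serum) or BHK (1×10^6 cells/mL, 10% FBS) cells in MEM-Earle with serial compound dilutions at 37 °C, 5% CO2, run in parallel with the antiviral assays. Viability read by MTT after 72 h. CC50 by linear regression; mean of three determinations.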
# Yellow fever virus [2] = assay: Antiviral activity against Yellow fever virus 17D vaccine (Stamaril Pasteur J07B01) infected in golden hamster BHK21 cells assessed as protection against virus-induced cytopathic effect after 3 to 4 days by MTT assay; format: functional, organism-based; conditions: BHK-21
# Outline: (§2)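 BHK-21 cells (MDBK for BVDV) seeded at 5×10^4 (BHK) or 3×10^4 (MDBK) cells/well and grown overnight to confluence. Infected at m.o.i. 0.01 in maintenance MEM-Earle with 0.5% inactivated FBS. Serial compound dilutions added 2 h later (final 100, 20, 4, 0.8 µM; DMSO ≤0.1%). Viability read by MTT after 3–4 days at 37 °C. EC50 obtained by linear regression against untreated controls; mean of three determinations.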
# [3] = Selectivity index, ratio of CC50 for golden hamster BHK21 cells to EC50 for Yellow fever virus 17D; format: toxicity; conditions: read-out: Ratio CC50/EC50
# Outline: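 Selectivity index calculated as BHK-21 CC50 divided by YFV EC50, both from MTT assays.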
# [4] = Cytotoxicity against African green monkey Vero 76 cells assessed as decrease in cell viability after 48 to 96 hrs by MTT assay; format: cell-based; conditions: chlorocebus sabaeus
# Outline: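 Vero 76 cells seeded at 5×10^5 cells/mL in D-MEM with 10% FBS and incubated with serial compound dilutions at 37 °C, 5% CO2. Viability read by MTT after 48–96 h. CC50 by linear regression versus untreated controls.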
# Human orthopneumovirus = assay: Antiviral activity against Human respiratory syncytial virus A2 ATCC VR 1540 infected in African green monkey Vero 76 cells assessed as protection against virus-induced cytopathic effect after 5 days by crystal violet staining-based plaque reduction assay; format: functional, organism-based; conditions: ATCC VR 1540, Vero 76, 120 h
# Yellow fever virus [5] = assay: Antiviral activity against Yellow fever virus 17D vaccine (Stamaril Pasteur J07B01) infected in golden hamster BHK21 cells assessed as protection against virus-induced cytopathic effect at 90 uM pretreated for 2 hrs followed by viral infection and measured after 24 to 36 hrs post infection by MTT assay; format: functional, organism-based
# Outline: (§3)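 Confluent BHK-21 monolayers inoculated at room temperature with YFV 17-D at 1 PFU/cell, adsorbed 60 min and washed. Compound at 20 µM (test) or 90 µM (6-azauridine reference) added 2 h before infection, during the 2 h infection, or in 2-h windows from 0 to 10 h p.i. Wells washed, refed until 10 h, CPE scored at 24–36 h p.i. Cells frozen and titred by plaque assay.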
# [6] = tested on: Mammalian orthoreovirus 1; assay: Antiviral activity against Reovirus 1 infected in golden hamster BHK21 cells assessed as protection against virus-induced cytopathic effect after 3 to 4 days by MTT assay; format: functional, organism-based; conditions: Mammalian orthoreovirus 1, BHK-21; outline: as §2
# Yellow fever virus [7] = assay: Potency index, ratio of azauridine EC50 to compound EC50 for Yellow fever virus 17D vaccine (Stamaril Pasteur J07B01); format: functional
# Yellow fever virus [8] = conditions: Yellow fever virus 17D; vaccine (Stamaril Pasteur J07B01); at 20 µM
# Vaccinia virus = assay: Antiviral activity against Vaccinia virus Lister ATCC VR 1549 infected in African green monkey Vero 76 cells assessed as protection against virus-induced cytopathic effect after 3 days by crystal violet staining-based plaque reduction assay; format: functional, organism-based; conditions: Orthopoxvirus vaccinia, ATCC VR 1549, Vero 76, 72 h
# Yellow fever virus [9] = assay: Antiviral activity against Yellow fever virus 17D vaccine (Stamaril Pasteur J07B01) infected in golden hamster BHK21 cells assessed as protection against virus-induced cytopathic effect at 20 uM pretreated for 2 hrs followed by viral infection and measured after 24 to 36 hrs post infection by MTT assay; format: functional, organism-based; outline: as §3
# [10] = tested on: Human immunodeficiency virus 1; assay: Antiviral activity against HIV1 3B infected in human MT4 cells assessed as protection against virus-induced cytopathic effect after 4 days by MTT assay; format: functional, organism-based; conditions: Human immunodeficiency virus 1, 3B, MT4, 96 h
# Outline: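 MT-4 cells (1×10^4/well) in RPMI with serial compound dilutions, infected with 100 CCID50 HIV-1 (m.o.i. 0.01). Viability read by MTT after 4 days at 37 °C. EC50 for 50% protection from cytopathicity obtained by linear regression versus untreated controls; mean of three determinations.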
# Enterovirus C = assay: Antiviral activity against Enterovirus C Sabin […] infected in African green monkey Vero 76 cells assessed as protection against virus-induced cytopathic effect after 2 days by crystal violet staining-based plaque reduction assay; format: functional, organism-based; conditions: Vero 76, 48 h
# Human alphaherpesvirus 1 = assay: Antiviral activity against Human herpesvirus 1 KOS ATCC VR 1493 infected in African green monkey Vero 76 cells assessed as protection against virus-induced cytopathic effect after 3 days by crystal violet staining-based plaque reduction assay; format: functional, organism-based; conditions: Human alphaherpesvirus 1, KOS, Vero 76, 72 h
# [11] = tested on: Vesicular stomatitis Indiana virus; assay: Antiviral activity against Vesicular stomatitis virus Indiana ATCC VR 158 infected in African green monkey Vero 76 cells assessed as protection against virus-induced cytopathic effect after 2 days by crystal violet staining-based plaque reduction assay; format: functional, organism-based; conditions: ATCC VR 158, Vero 76, 48 h
# [12] = Antiviral activity against Human enterovirus B Faulkner ATCC VR 185 infected in African green monkey Vero 76 cells assessed as protection against virus-induced cytopathic effect after 3 days by crystal violet staining-based plaque reduction assay; format: functional, cell-based; conditions: Faulkner ATCC VR 185, Vero 76, 72 h
# [13] = Selectivity index, ratio of CC50 for bovine MDBK cells to EC50 for Bovine viral diarrhea virus NADL ATCC VR 534; format: toxicity; conditions: cattle, read-out: Ratio CC50/EC50
# Outline: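 Selectivity index calculated as MDBK CC50 divided by BVDV EC50, both by MTT.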
# dengue virus type 2 = assay: Antiviral activity against Dengue virus type 2 clinical isolate infected in golden hamster BHK21 cells assessed as protection against virus-induced cytopathic effect after 3 to 4 days by MTT assay; format: functional, organism-based; conditions: BHK-21; outline: as §2
# [14] = Cytotoxicity against human MT4 cells assessed as decrease in cell viability after 96 hrs by MTT assay; format: cell-based
# Outline: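 Exponentially growing MT-4 cells seeded at 1×10^5 cells/mL in RPMI-1640 with 10% FBS and incubated with serial compound dilutions at 37 °C, 5% CO2. Viability read by MTT after 96 h. CC50 by linear regression versus untreated controls.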
# [15] = Cytotoxicity against bovine MDBK cells assessed as decrease in cell viability after 72 hrs by MTT assay; format: cell-based, Bos taurus; conditions: cattle; outline: as §1
# [16] = tested on: Bovine viral diarrhea virus 1; assay: Antiviral activity against Bovine viral diarrhea virus NADL ATCC VR 534 infected in bovine MDBK cells assessed as protection against virus-induced cytopathic effect after 3 to 4 days by MTT assay; format: functional, organism-based, Bovine viral diarrhea virus 1-NADL; conditions: Bovine viral diarrhea virus isolates and strains, ATCC VR 534, MDBK; outline: as §2
# West Nile virus = assay: Antiviral activity against West Nile virus clinical isolate infected in golden hamster BHK21 cells assessed as protection against virus-induced cytopathic effect after 3 to 4 days by MTT assay; format: functional, organism-based; conditions: BHK-21; outline: as §2
# [17] = Cytotoxicity against African green monkey Vero 76 cells assessed as decrease in cell viability after 5 days by MTT assay; format: cell-based; conditions: chlorocebus sabaeus
# [18] = Selectivity index, ratio of CC50 for African green monkey Vero 76 cells to EC50 for Human coxsackievirus B5 Faulkner; format: toxicity; conditions: read-out: Ratio CC50/EC50
# Outline: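 Selectivity index calculated as Vero 76 CC50 (MTT) divided by CVB-5 plaque-reduction EC50.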
Compound,CC50 at 72 h [1] [µM],EC50 (Yellow fever virus [2]) [µM],selectivity ratio [3],CC50 [4] [µM],EC50 (Human orthopneumovirus) [µM],EC50 [6] [µM],Ratio EC50 (Yellow fever virus [7]),EC50 (Vaccinia virus) [µM],EC50 [10] [µM],EC50 (Enterovirus C) [µM],EC50 (Human alphaherpesvirus 1) [µM],EC50 [11] [µM],EC50 [12] [µM],EC50 (dengue virus type 2) [µM],CC50 at 96 h [14] [µM],CC50 at 72 h [15] [µM],EC50 [16] [µM],EC50 (West Nile virus) [µM],CC50 at 120 h [17] [µM],further results
O=c1cnn([C@@H]2O[C@H](CO)[C@@H](O)[C@H]2O)c(=O)[nH]1 [6-AZAURIDINE],> 100,20,> 5,16,40,18,,,,,,,,,,,,,,Activity (Yellow fever virus [5]): Active
NS(=O)(=O)c1ccc(N2N=C(c3ccc(OCc4ccccc4)cc3)CC2c2ccccc2F)cc1 (configuration not stated),90 to 92,1.8,50,> 100,> 100,> 92,10,> 100,> 39,> 100,> 100,> 100,> 100,> 90,39,> 100,52,> 90,,inhibition (Yellow fever virus [8]): Active; inhibition (Yellow fever virus [9]): Active; selectivity ratio [13]: > 1.9
NS(=O)(=O)c1ccc(N2N=C(c3ccc(Oc4ccccc4)cc3)CC2c2ccccc2)cc1 (configuration not stated),11 to 13,2.1,6.2,85,> 35,> 11,10,> 85,13,> 85,> 85,> 85,3.5,> 13,42,5,> 5,> 13,35,selectivity ratio [18]: 24.3
NS(=O)(=O)c1ccc(N2N=C(c3ccc(OCc4ccccc4)cc3)CC2c2ccccc2)cc1 (configuration not stated),80 to 84,2.2,36.4,> 100,> 100,> 84,10,> 100,> 100,> 100,> 100,> 100,> 100,> 80,> 100,72,> 72,> 80,,inhibition (Yellow fever virus [8]): Active; inhibition (Yellow fever virus [9]): Active
Cc1ccccc1C1CC(c2ccc(Oc3ccccc3)cc2)=NN1c1ccc(S(N)(=O)=O)cc1 (configuration not stated),7 to 8,2.2,3.6,90,> 14,> 7,10,> 90,13,> 90,> 90,> 90,> 90,> 8,36,16,> 16,> 8,14,
Cc1ccc(C2CC(c3ccc(Oc4ccccc4)cc3)=NN2c2ccc(S(N)(=O)=O)cc2)cc1 (configuration not stated),8 to 9,1.8,5,86,> 20,> 8,10,> 86,> 7.2,> 86,> 86,> 86,> 86,> 9,7.2,21,> 21,> 9,20,
NS(=O)(=O)c1ccc(N2N=C(c3ccc(OCc4ccccc4)cc3)CC2c2cccc(F)c2)cc1 (configuration not stated),9 to 11,2,5.5,90,> 25,> 9,10,> 90,> 65,> 90,> 90,> 90,8.5,> 11,65,15,10,> 11,25,selectivity ratio [13]: 1.5; selectivity ratio [18]: 10.6
